Source: ChEMBL document CHEMBL1821622, “Thiazole- and imidazole-containing peptidomimetic inhibitors of protein farnesyltransferase” (Bioorg Med Chem Lett, 2011)
Activity calls are given as the source filed them. The calls are words filed in the database; no cut-off is given here.

Assays:
[1] = (§1) Inhibition of rat recombinant FTase using Dansyl-Gly-Cys-Val-Leu-Ser-OH peptide and farnesyl-pyrophosphate substrates measured every 15 seconds for 5 mins by fluorescent assay
[2] = (§2) Inhibition of cell proliferation in RASMC cells after 72 hrs by Coulter Counter method; assay type: functional, cell-based, Rattus norvegicus
Method in brief: (§3)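 Rat aortic SMCs were seeded at 2 × 10^5 cells per 35 mm dish in DMEM with 10% FCS. Cells were counted after trypsinization. DMSO was at most 0.5% final. IC50 came from linear regression of log concentration vs logit.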

Rattus norvegicus = species on record: Rattus norvegicus; assay: as §1
RASMC [3] = assay: as §2; assay type: functional, cell-based; settings: Rattus norvegicus; method in brief: as §3
RASMC [4] = assay: Inhibition of rat Ftase in RASMC cells assessed as reduction of Ras prenylation at 50 to 100 uM after 72 hrs by Western blot analysis relative to control; assay type: cell-based
Method in brief: (§4)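 Rat SMCs were seeded at 4 × 10^5 per 60 mm dish and taken through the same serum arrest and restimulation as the proliferation assay, with 72 h exposure. Cells were lysed for 30 min on ice in Tris pH 7.5/NaCl/NP-40 buffer with inhibitors and cleared at 15,000g. Protein was measured by BCA. Lysates were run on reducing SDS-PAGE and immunoblotted with anti-Ras (RAS10) using ECL. The slower band is unprenylated Ras; the faster band is prenylated Ras.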

RASMC [5] = assay: Inhibition of rat Ftase in RASMC cells assessed as reduction in Ras prenylation at 2 uM after 72 hrs by Western blot analysis; assay type: cell-based; method in brief: as §4
[6] = Rattus norvegicus, RASMC, 72 h, read-out: IC50

CSCC[C@H](NC(=O)c1ccc(NC[C@@H](N)CS)cc1-c1ccccc1)C(=O)O
IC50 ([1]; read-out: IC50): 9 nM

CSCC[C@H](NC(=O)c1ccc(NC(=O)Cc2csc(N)n2)cc1-c1ccccc1C)C(=O)OC(C)C
IC50 [2, 6]: 107000 nM

CSCC[C@H](NC(=O)c1ccc(NC(=O)Cc2c[nH]c(S)n2)cc1-c1ccccc1C)C(=O)OC(C)C
IC50 [2, 6]: 226000 nM

CSCC[C@H](NC(=O)c1ccc(NC(=O)CCc2csc(S)n2)cc1-c1ccccc1C)C(=O)OC(C)C
IC50 [2, 6]: 25000 nM

CSCC[C@H](NC(=O)c1ccc(NC(=O)CCc2csc(SC)n2)cc1-c1ccccc1C)C(=O)O
IC50 ([1]; read-out: IC50): 415 nM

CSCC[C@H](NC(=O)c1ccc(NC(=O)CCc2c[nH]c(S)n2)cc1-c1ccccc1C)C(=O)O
IC50 [1]: Not Active

CSCC[C@H](NC(=O)c1ccc(NC(=O)CCc2csc(N)n2)cc1-c1ccccc1C)C(=O)OC(C)C
IC50 ([2]; rasmc): Not Active

CSCC[C@H](NC(=O)c1ccc(NC(=O)CCc2csc(SC)n2)cc1-c1ccccc1C)C(=O)OC(C)C
IC50 ([2]; rasmc): Not Active

CSCC[C@H](NC(=O)c1ccc(NC(=O)Cc2csc(N)n2)cc1-c1ccccc1C)C(=O)O
IC50 ([1]; read-out: IC50): 49 nM | inhibition (Rattus norvegicus): Dose-dependent effect | inhibition (RASMC [3]): Dose-dependent effect | inhibition (RASMC [4]): Dose-dependent effect

CSCC[C@H](NC(=O)c1ccc(NC(=O)CCc2csc(N)n2)cc1-c1ccccc1C)C(=O)O
IC50 ([1]; read-out: IC50): 390 nM

CSCC[C@H](NC(=O)c1ccc(NC(=O)Cc2csc(SC)n2)cc1-c1ccccc1C)C(=O)OC(C)C
IC50 ([2]; rasmc): Not Active

CSCC[C@H](NC(=O)c1ccc(NC(=O)CCc2c[nH]c(S)n2)cc1-c1ccccc1C)C(=O)OC(C)C
IC50 [2, 6]: 34000 nM

CSCC[C@H](NC(=O)c1ccc(NC(=O)Cc2c[nH]c(S)n2)cc1-c1ccccc1C)C(=O)O
IC50 ([1]; read-out: IC50): 122 nM

CSCC[C@H](NC(=O)c1ccc(NC(=O)Cc2csc(S)n2)cc1-c1ccccc1C)C(=O)OC(C)C
IC50 [2, 6]: 21000 nM

CCC(C)(C)C(=O)O[C@H]1C[C@@H](C)C=C2C=C[C@H](C)[C@H](CC[C@@H]3C[C@@H](O)CC(=O)O3)[C@H]21
inhibition (RASMC [5]): Active

CSCC[C@H](NC(=O)c1ccc(NC(=O)Cc2csc(S)n2)cc1-c1ccccc1C)C(=O)O
IC50 ([1]; read-out: IC50): 538 nM

CSCC[C@H](NC(=O)c1ccc(NC(=O)Cc2csc(SC)n2)cc1-c1ccccc1C)C(=O)O
IC50 [1]: Not Active

CSCC[C@H](NC(=O)c1ccc(NC(=O)CCc2csc(S)n2)cc1-c1ccccc1C)C(=O)O
IC50 ([1]; read-out: IC50): 526 nM
